M1 ag parental: counter-screen for M1 agonists: effect in parental CHO-K1 cells | activation, % at 3 µM | Fluo-8 calcium fluorescence; scaled to maximal ATP response, vehicle zero | 360,000 tested, 0.48% active; in the data active means activation above about 15%;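 further: untransfected CHO-K1 host cells lacking M1 receptor as counterscreen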
M1 PAM parental: nonselective calcium activators in parental CHO-K1 cells, primary screen, counter-screen for M1 PAM project, cell-based, Fluo-8 calcium fluorescence, full deck, 1536-well; ATP EC20; 0% at ATP EC20, 100% at ATP max; activation, % at 3 µM; 360,000 tested, 0.02% active; AID 602247, 2012;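 active means activation above the run cutoff, the mean activation of all test compounds plus 3 SD, cut at about 40% in these data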;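 further: peak over basal fluorescence ratio in a 140 s read after ATP addition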
OX1R antag-1: antagonists of human orexin 1 receptor (OX1R); inhibition, % at 6.6 µM; 330,000 tested, 1.8% active; OX1R-expressing cells, FRET antagonist read-out; Orexin/Hypocretin receptor type 1 (Homo sapiens), O43613; AID 485270, 2010; in the data active means inhibition mostly above about 38%, no sharp cut-off; inactive means mostly below about 40%;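 further: 0% = agonist challenge alone and 100% = reference antagonist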
Target sequence (O43613 whole entry, looked up): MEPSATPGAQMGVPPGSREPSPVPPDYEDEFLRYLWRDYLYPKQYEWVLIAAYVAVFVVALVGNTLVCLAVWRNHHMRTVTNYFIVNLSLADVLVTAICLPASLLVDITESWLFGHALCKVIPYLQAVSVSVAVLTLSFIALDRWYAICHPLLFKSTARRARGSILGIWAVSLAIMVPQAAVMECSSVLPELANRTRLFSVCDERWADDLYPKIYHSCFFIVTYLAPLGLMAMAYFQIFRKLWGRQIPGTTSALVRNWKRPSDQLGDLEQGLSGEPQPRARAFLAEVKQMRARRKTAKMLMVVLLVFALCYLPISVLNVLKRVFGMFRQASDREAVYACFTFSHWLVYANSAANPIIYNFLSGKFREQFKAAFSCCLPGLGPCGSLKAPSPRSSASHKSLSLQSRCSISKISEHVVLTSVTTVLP
CHO-K1 Ca antag: counter-screen for M1 antagonists: effect in parental CHO-K1 cells. inhibition, % at 3 µM. 360,000 tested, 0.6% active. ATP-induced calcium, Fluo-8 fluorescence;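 active means inhibition above a per-plate cutoff, the plate's mean sample inhibition plus 3 SD, cut at about 24% in these data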;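 further: 0% = DMSO plus EC80 ATP and 100% = DMSO alone without ATP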
CHO parental Ca: ATP-evoked calcium signal inhibitors, parental CHO, primary screen, counter-screen for OX1R antagonist project, cell-based, fluorescence, Fluo-8 calcium dye | inhibition, % at 5.6 µM | AID 463079, 2010 | 330,000 tested, 0.63% active | parental CHO-K1, ATP-induced calcium, Fluo-8 fluorescence;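 active means inhibition above that plate's mean sample inhibition plus 3 SD, cut at about 26% in these data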;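 further: 0% = ATP-challenged DMSO wells and 100% = DMSO wells without ATP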
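Test system: untransfected parental CHO cell line. Compound: one dose, 5.6 µM nominal. Detection: intracellular calcium via Fluo-8 no-wash fluorescent dye. Measure: % inhibition. Benchmarks: ATP-challenged DMSO wells low, unchallenged DMSO wells high.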
OX1R antag-2: OX1R (HCRTR1) antagonists, primary screen, fluorescence, CHO/OX1R cells, Fluo-8 calcium, orexin A; inhibition, % at 5 µM; Fluo-8 calcium fluorescence; Orexin/Hypocretin receptor type 1 (Homo sapiens), O43613; AID 434989, 2010; 330,000 tested, 0.43% active;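 active means inhibition above its plate's threshold, mean inhibition of all tested compounds on the plate plus 3 SD, cut at about 37% in these data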;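 further: 0% = orexin A challenge wells and 100% = SB-334867-A antagonist wells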
* hit, by the source's call. Rows were chosen to be rich in hits. Some 2.9% of all compounds tested hit in one or more screens of this group.

`CC1CCCCC1NS(=O)(=O)c1ccc2c(c1)CCC(=O)N2` (stereo not drawn) gave M1 ag parental 0.4, M1 PAM parental 12.1, OX1R antag-1 3.0, CHO-K1 Ca antag -17.7, CHO parental Ca -6.9 and OX1R antag-2 -8.0.
COc1ccc(CCn2c(=N)c(C(=O)NCC3CCCO3)cc3c(=O)n4ccccc4nc32)cc1OC (stereo not drawn) was read as M1 ag parental 2.9, M1 PAM parental -0.8, OX1R antag-1 50.2*, CHO-K1 Ca antag -14.0, CHO parental Ca -10.0 and OX1R antag-2 -20.3.
Screening COc1cccc(OCC(=O)Nc2ccncc2)c1 returned M1 ag parental 7.1, M1 PAM parental 14.2, OX1R antag-1 10.7, CHO-K1 Ca antag -8.7, CHO parental Ca -1.3 and OX1R antag-2 -0.5.
CC[C@H]1c2[nH]c3ccccc3c2C[C@H]2C(=O)N(c3ccc(F)cc3)C(=O)N21 was read as M1 ag parental 1.5, M1 PAM parental -15.5, OX1R antag-1 8.2, CHO-K1 Ca antag 24.0*, CHO parental Ca -15.6 and OX1R antag-2 -31.7.
Screening CC1=C(C(=O)c2ccccc2)C(c2cccc([N+](=O)[O-])c2)NC(=S)N1 (stereo not drawn) returned M1 ag parental 1.1, M1 PAM parental 4.1, OX1R antag-1 7.6, CHO-K1 Ca antag -10.6, CHO parental Ca 1.7 and OX1R antag-2 -2.5.
`COC(=O)CCN(C(=O)c1ccc(N2CCCC2)c([N+](=O)[O-])c1)c1ccccn1` gave M1 ag parental 1.1, M1 PAM parental 21.4, OX1R antag-1 15.9, CHO-K1 Ca antag -18.2, CHO parental Ca -18.7 and OX1R antag-2 -10.3.
`O=C(Nc1ccc([N+](=O)[O-])cc1)Nc1ccc(Cl)cc1F` gave M1 ag parental 9.5, M1 PAM parental 4.1, OX1R antag-1 39.9, CHO-K1 Ca antag 16.7, CHO parental Ca 42.9* and OX1R antag-2 47.5*.
CCCOc1ccc(C(=O)NNC(=S)NC(C)=O)cc1 was read as M1 ag parental -0.9, M1 PAM parental 16.4, OX1R antag-1 14.9, CHO-K1 Ca antag -4.8, CHO parental Ca -1.7 and OX1R antag-2 -10.1.
Screening CSCC(=O)NC1CCCc2c1cnn2-c1cc(F)cc(F)c1 (stereo not drawn) returned M1 ag parental 2.3, M1 PAM parental 18.3 and CHO-K1 Ca antag -10.6.
Screening COc1ccc(OCC(=O)Nc2ccccc2C(=O)N2CCOCC2)cc1 returned M1 ag parental 17.1*, M1 PAM parental 4.4, OX1R antag-1 21.3, CHO-K1 Ca antag 4.3, CHO parental Ca -5.4 and OX1R antag-2 -11.8.
CCCCN1CCNC[C@@H]1c1ccccc1 was read as M1 ag parental 0.2, M1 PAM parental 23.4, OX1R antag-1 -0.4, CHO-K1 Ca antag -6.3, CHO parental Ca -4.3 and OX1R antag-2 -1.4.
Screening Cc1ccc(NC(=O)c2nc(S(=O)(=O)Cc3ccccc3C)ncc2Cl)cc1C returned M1 ag parental -0.1, M1 PAM parental -20.5, OX1R antag-1 34.1, CHO-K1 Ca antag 26.0*, CHO parental Ca 39.5* and OX1R antag-2 25.2.
For COCCCn1c(=N)c(C(=O)NC2CCCCC2)cc2c(=O)n3ccccc3nc21 the results were M1 ag parental 0.1, M1 PAM parental 12.2, OX1R antag-1 75.5*, CHO-K1 Ca antag -4.3, CHO parental Ca -9.1 and OX1R antag-2 -28.6.
Cc1ccc(NC(=O)CSc2nn(-c3ccccc3)c(=S)s2)cc1S(=O)(=O)N(C)C was read as M1 ag parental 12.7, M1 PAM parental -4.9, OX1R antag-1 41.6, CHO-K1 Ca antag 29.4*, CHO parental Ca 26.2 and OX1R antag-2 43.2.
`O=C(N/N=C/C=C/c1ccccc1[N+](=O)[O-])c1cccnc1` gave M1 ag parental 0.1, M1 PAM parental 8.8, OX1R antag-1 46.9*, CHO-K1 Ca antag -4.8, CHO parental Ca -0.7 and OX1R antag-2 -12.6.
For Cc1ccc(-c2nnn(CC(=O)N(c3ccccc3F)C(C(=O)NC3CCCC3)c3ccco3)n2)o1 (stereo not drawn) the results were M1 ag parental 0.7, M1 PAM parental 1.6, OX1R antag-1 45.1*, CHO-K1 Ca antag 2.3, CHO parental Ca -2.1 and OX1R antag-2 9.6.

Compound activity as filed in PubChem.
